Experimental data: ChEMBL document CHEMBL4346679, “N, N', N″-trisubstituted guanidines: Synthesis, characterization and evaluation of their leishmanicidal activity” (Eur J Med Chem, 2019)
The source made the active and inactive calls. The calls are words filed in the database; no cut-off is given here.

Key:
Leishmania amazonensis [1] = experiment: Antileishmanial activity against Leishmania amazonensis MPRO/BR/1972/M1841-LV-79 amastigotes infected in mouse peritoneal macrophages assessed as parasite growth inhibition after 24 hrs by Giemsa staining-based microscopic method; assay type: functional, organism-based; details: MPRO/BR/1972/M1841-LV-79, 24 h
In short: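 Peritoneal macrophages (3 × 10^5/well on coverslips, RPMI 1640 + 10% FBS) adhered 4 h at 37 °C, 5% CO2, then infected with stationary-phase promastigotes at 5:1 for 4 h. After washing, cells were cultured 18 h, then treated 24 h with compounds or reference drugs. Cells were methanol-fixed and Giemsa-stained. Infection index = % infected macrophages × mean amastigotes per infected cell. IC50 was fitted by regression.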

[2] = Safety index, ratio of CC50 for mouse peritoneal macrophages to IC50 for Leishmania amazonensis MPRO/BR/1972/M1841-LV-79 amastigotes infected in mouse peritoneal macrophages; assay type: toxicity; details: read-out: Ratio CC50/IC50
[3] = Cytotoxicity against mouse peritoneal macrophages assessed as decrease in cell viability after 24 hrs by MTT assay; assay type: cell-based, Peritoneal macrophage
In short: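 Peritoneal macrophages (1 × 10^5/well) in RPMI 1640 with 10% FBS, 25 mM HEPES and 2 mM L-glutamine were pre-incubated 4 h. They were then exposed to compounds for 24 h at 37 °C, 5% CO2. Viability was read by MTT; CC50 determined.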

[4] = Safety index, ratio of CC50 for mouse peritoneal macrophage to IC50 for promastigote stage of Leishmania amazonensis MPRO/BR/1972/M1841-LV-79; assay type: toxicity; details: read-out: Ratio CC50/IC50
Leishmania amazonensis [5] = experiment: Antileishmanial activity against promastigote stage of Leishmania amazonensis MPRO/BR/1972/M1841-LV-79 assessed as parasite growth inhibition after 72 hrs by MTT assay; assay type: functional, organism-based; details: MPRO/BR/1972/M1841-LV-79, 72 h
In short: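 Promastigotes at 1 × 10^7/mL in LIT + 10% FBS were exposed 72 h at 28 °C to ten concentrations, 0.5–100 µM (final DMSO 0.1%). Viability was read by MTT, with formazan dissolved in SDS-HCl and absorbance at 570 nm. Run in triplicate; IC50 from nonlinear regression.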

Leishmania amazonensis [6] = experiment: Antileishmanial activity against Leishmania amazonensis MPRO/BR/1972/M1841-LV-79 amastigotes infected in mouse peritoneal macrophages assessed as reduction in number of intracellular amastigotes at 25 uM after 72 hrs by Giemsa staining-based microscopic method relative to control; assay type: functional; design: scale not given: the % may be the effect or the level left
In short: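 Infected peritoneal macrophages were treated with 25 µM of each compound, pentamidine or AmpB for 72 h. The infection index (% infected macrophages × amastigotes per infected macrophage) was compared with untreated infected cells. Data are given as mean ± SD.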

[7] = Mutagenicity in Swiss albino mouse assessed as frequency of micronucleated reticulocytes per 2000 cells at 25 mg/kg administered via gavage by acridine orange staining-based micronucleus test; assay type: toxicity, organism-based; details: in vivo, po
In short: (§1)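 Male Swiss albino mice (30 ± 4 g, 5 per group) were dosed by gavage at 25, 50 or 100 mg/kg. Controls: 0.5% hydroxyethylcellulose (negative) and ip cyclophosphamide 50 mg/kg (positive). Peripheral blood was placed on acridine orange (1 mg/mL) pre-stained slides heated at 70 °C. Fluorescence microscopy used 488 nm light; micronucleated cells were counted among 2000 reticulocytes per animal.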

Mus musculus [8] = experiment: Mutagenic index, ratio of test compound effect to hydroxyethylcellulose effect for Swiss albino mouse assessed as frequency of micronucleated reticulocytes per 2000 cells at 100 mg/kg administered via gavage; assay type: organism-based; details: in vivo, po
In short: (§2)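 Male Swiss albino mice (5 per group) received 25, 50 or 100 mg/kg by gavage. The negative control got 0.3 mL of 0.5% hydroxyethylcellulose; the positive control got cyclophosphamide 50 mg/kg ip. Micronucleated reticulocytes were counted per 2000 cells on acridine orange-stained slides. MI = treated MNRET ÷ negative-control MNRET.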

Mus musculus [9] = experiment: Mutagenic index, ratio of test compound effect to hydroxyethylcellulose effect for Swiss albino mouse assessed as frequency of micronucleated reticulocytes per 2000 cells at 50 mg/kg administered via gavage; assay type: organism-based; details: in vivo, po; in short: as §2
[10] = Mutagenicity in Swiss albino mouse assessed as frequency of micronucleated reticulocytes per 2000 cells at 50 mg/kg administered via gavage by acridine orange staining-based micronucleus test; assay type: toxicity, organism-based; details: in vivo, po; in short: as §1
[11] = Mutagenicity in Swiss albino mouse assessed as frequency of micronucleated reticulocytes per 2000 cells at 100 mg/kg administered via gavage by acridine orange staining-based micronucleus test; assay type: toxicity, organism-based; details: in vivo, po; in short: as §1
Mus musculus [12] = experiment: Mutagenic index, ratio of test compound effect to hydroxyethylcellulose effect for Swiss albino mouse assessed as frequency of micronucleated reticulocytes per 2000 cells at 25 mg/kg administered via gavage; assay type: organism-based; details: in vivo, po; in short: as §2
Leishmania amazonensis [13] = experiment: Antileishmanial activity against promastigote stage of Leishmania amazonensis MPRO/BR/1972/M1841-LV-79 infected in Balb/c mouse assessed as decrease in plasma alanine aminotransferase level at 0.13 to 0.25 mg/kg, ip administered once daily for 15 days measured post-last dose; assay type: functional, organism-based
In short: (§3)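 Female BALB/c mice (4 weeks old, 5 per group) were infected in the left hind footpad with 1 × 10^7 parasites/mL of infective promastigotes. After six weeks they received daily ip doses for 15 days: 0.13 or 0.25 mg/kg/day (from DMSO stock in PBS, 0.1% DMSO), AmpB 2 mg/kg/day in sterile water, or PBS. Controls were untreated infected and uninfected mice. At end of treatment, plasma bilirubin, AST, ALT, ALP, urea and creatinine were measured with commercial kits.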

Leishmania amazonensis [14] = experiment: Antileishmanial activity against promastigote stage of Leishmania amazonensis MPRO/BR/1972/M1841-LV-79 infected in Balb/c mouse assessed as reduction in parasitic load at 0.25 mg/kg, ip administered once daily for 15 days by limiting dilution method relative to control; assay type: functional; design: scale not given: the % may be the effect or the level left
In short: (§4)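 Footpad-infected female BALB/c mice (1 × 10^7 parasites/mL promastigotes; 5 per group) were treated from six weeks post-infection. Dosing was daily ip for 15 days: 0.13 or 0.25 mg/kg/day (PBS, 0.1% DMSO), AmpB 2 mg/kg/day, or PBS vehicle. Skin-lesion parasite burden was quantified after treatment by limiting dilution and compared with untreated infected mice. Data are mean ± SD.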

Leishmania amazonensis [15] = experiment: Antileishmanial activity against promastigote stage of Leishmania amazonensis MPRO/BR/1972/M1841-LV-79 infected in Balb/c mouse assessed as reduction in parasitic load at 0.13 mg/kg, ip administered once daily for 15 days by limiting dilution method relative to control; assay type: functional; design: scale not given: the % may be the effect or the level left; in short: as §4
Leishmania amazonensis [16] = experiment: Antileishmanial activity against promastigote stage of Leishmania amazonensis MPRO/BR/1972/M1841-LV-79 infected in Balb/c mouse assessed as increase in plasma bilirubin level at 0.13 to 0.25 mg/kg, ip administered once daily for 15 days measured during compound dosing; assay type: functional, organism-based
[17] = Renal toxicity in Balb/c mouse infected with promastigote stage of Leishmania amazonensis MPRO/BR/1972/M1841-LV-79 assessed as change in plasma urea level at 0.13 to 0.25 mg/kg, ip administered once daily for 15 days measured post-last dose; assay type: organism-based; details: in vivo, 360 h; in short: as §3
Leishmania amazonensis [18] = experiment: Antileishmanial activity against promastigote stage of Leishmania amazonensis MPRO/BR/1972/M1841-LV-79 infected in Balb/c mouse assessed as reduction in volume of foot lesions at 0.13 to 0.25 mg/kg, ip administered once daily for 15 days measured every 5 days during compound dosing by caliper method; assay type: functional, organism-based
In short: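 Infected BALB/c mice (5 per group) were dosed daily ip for 15 days, starting six weeks after footpad inoculation: 0.13 or 0.25 mg/kg/day, AmpB 2 mg/kg/day, or PBS. Foot lesion thickness was measured with a dial caliper every 5 days.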

[19] = Renal toxicity in Balb/c mouse infected with promastigote stage of Leishmania amazonensis MPRO/BR/1972/M1841-LV-79 assessed as change in plasma creatinine level at 0.13 to 0.25 mg/kg, ip administered once daily for 15 days measured post-last dose; assay type: organism-based; details: in vivo, 360 h; in short: as §3
[20] = Toxicity in Balb/c mouse infected with promastigote stage of Leishmania amazonensis MPRO/BR/1972/M1841-LV-79 assessed as change in body weight at 0.13 to 0.25 mg/kg, ip administered once daily for 15 days measured during compound dosing; assay type: organism-based; details: in vivo, 360 h
Leishmania amazonensis [21] = experiment: Antileishmanial activity against promastigote stage of Leishmania amazonensis MPRO/BR/1972/M1841-LV-79 infected in Balb/c mouse assessed as decrease in plasma aspartate aminotransferase level at 0.13 to 0.25 mg/kg, ip administered once daily for 15 days measured post-last dose; assay type: functional, organism-based; in short: as §3
Leishmania amazonensis [22] = experiment: Antileishmanial activity against promastigote stage of Leishmania amazonensis MPRO/BR/1972/M1841-LV-79 infected in Balb/c mouse assessed as decrease in plasma alkaline phosphatase level at 0.13 to 0.25 mg/kg, ip administered once daily for 15 days measured post-last dose; assay type: functional, organism-based; in short: as §3

Structure (SMILES)	IC50 (Leishmania amazonensis [1])	selectivity ratio [2]	CC50 at 24 h [3]	selectivity ratio [4]	IC50 (Leishmania amazonensis [5])	Activity (Leishmania amazonensis [6])	other results
COc1ccc(N/C(=N\C(=O)c2ccccc2)NCc2ccccc2)cc1	21.1 µM	39.6	837 µM	32.9	25.4 µM		
CC(C)(C)c1ccc(N/C(=N\C(=O)c2ccccc2)NCc2ccccc2)cc1	17.2 µM	65	1120 µM	43.2	25.9 µM		
O=C(/N=C(/NCc1ccccc1)Nc1ccc(C(F)(F)F)cc1)c1ccccc1	21.4 µM	0.8	18.6 µM	2.7	6.8 µM		
O=C(/N=C(/NCc1ccccc1)Nc1ccc(F)cc1)c1ccccc1	19 µM	45.5	866 µM	39.5	21.9 µM	70%	
N=C(N)c1ccc(OCCCCCOc2ccc(C(=N)N)cc2)cc1 [PENTAMIDINE]	5.07 µM	7	35.7 µM	4.7	7.6 µM	81%	
O=C(/N=C(/NCc1ccccc1)Nc1ccc(Cl)cc1)c1ccccc1	41.2 µM	20.1	827 µM	42	19.7 µM	19%	
O=C(/N=C(/NCc1ccccc1)Nc1ccc(I)cc1)c1ccccc1	7.1 µM	87.1	619 µM	38.9	15.9 µM	78%	Activity [7]: 3; Ratio (Mus musculus [8]): 1.2; Ratio (Mus musculus [9]): 1; Activity [10]: 5; Activity [11]: 6; Ratio (Mus musculus [12]): 0.6
O=C(/N=C(/NCc1ccccc1)Nc1ccc([N+](=O)[O-])cc1)c1ccccc1	22.1 µM	36.4	802 µM	69.7	11.5 µM		
O=C(/N=C(/NCc1ccccc1)Nc1ccccc1)c1ccccc1			35.9 µM	1.6	22.6 µM		
Cc1ccc(N/C(=N\C(=O)c2ccccc2)NCc2ccccc2)cc1	24.2 µM	36.2	876 µM	41.9	20.9 µM		
O=C(/N=C(/NCc1ccccc1)Nc1ccc(Br)cc1)c1ccccc1	5.6 µM	132	738 µM	37.7	19.6 µM	86%	Activity (Leishmania amazonensis [13]): Active; Activity [7]: 7; Activity (Leishmania amazonensis [14]): 60%; Activity (Leishmania amazonensis [15]): 46%; Ratio (Mus musculus [8]): 1.2; Ratio (Mus musculus [9]): 1.6; Activity (Leishmania amazonensis [16]): Active; Activity [10]: 8; Activity [11]: 6; Activity [17]: Non-Toxic; Activity (Leishmania amazonensis [18]): Active; Activity [19]: Non-Toxic; Activity [20]: Non-Toxic; Activity (Leishmania amazonensis [21]): inactive; Ratio (Mus musculus [12]): 1.4; Activity (Leishmania amazonensis [22]): Active
